In ChEMBL document CHEMBL3407469, “Development of benzimidazole derivatives to inhibit HIV-1 replication through protecting APOBEC3G protein” (Eur J Med Chem, 2015):
Calls of active or inactive are those of the source. The calls are words filed in the database; no cut-off is given here.

Columns and labels:
293T [1] = test: Inhibition of full-length X4 tropic HIV-1 clone pNL4-3 Vif/human APOBEC3G complex transfected in human 293T cells assessed as increase in cellular APOBEC3G level measured after 48 hrs by fluorescence microscopy relative to control; assay type: cell-based
Summary of the method: (§1)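 293T cells were co-transfected with Vif and A3G-GFP plasmids, then treated with DMSO or a dilution series of compound. After 48 h, A3G-GFP was measured as mean fluorescence intensity on a plate reader, by western blot, or by fluorescence microscopy, each compared with the DMSO control.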

[2] = system: Human immunodeficiency virus 1; test: Antiviral activity against X4 tropic HIV-1 clone pNL4-3 infected in human PBMC cells assessed as reduction in p24 antigen at 0.00005 to 5 uM after 4 days by ELISA; assay type: functional, organism-based
[3] = (§2) Inhibition of purified X4 tropic HIV-1 clone pNL4-3 His tagged Vif binding to recombinant human APOBEC3G expressed in Escherichia coli BL21 assessed as reduction in max resonance unit at 4 uM preincubated with APOBEC3G for 30 mins by surface plasmon resonance method relative to untreated A3G protein control
Summary of the method: (§3)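 His-tagged Vif and A3G were expressed from pET32a in E. coli BL21 with 1 mM IPTG and purified on Ni-agarose (500 mM imidazole elution). Vif-His was immobilized on a CM5 chip in 10 mM acetate, pH 4.0, then blocked with 1 M ethanolamine. A3G-His was pre-incubated at 25 °C for 30 min with compound or DMSO in 10 mM PBS with 5% DMSO before injection. SPR binding was read as max resonance units.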

293T [4] = test: Inhibition of full-length X4 tropic HIV-1 clone pNL4-3 Vif binding to ElonginB (unknown origin) transfected in human 293T cells measured at 50 uM after 48 hrs by co-immunoprecipitation assay; assay type: cell-based
Summary of the method: (§4)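 293T cells were transfected with HA-tagged Vif plus Flag-tagged EloC/EloB/Cul5 plasmids and treated with compound or DMSO. After 48 h, cells were lysed in IP lysis buffer. Lysates were incubated with anti-HA beads overnight at 4 °C and washed three times in lysis buffer before analysis of co-precipitated partners.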

293T [5] = test: Inhibition of full-length X4 tropic HIV-1 clone pNL4-3 Vif binding to ElonginC (unknown origin) transfected in human 293T cells measured at 50 uM after 48 hrs by co-immunoprecipitation assay; assay type: cell-based; summary of the method: as §4
293T [6] = test: Inhibition of full-length X4 tropic HIV-1 clone pNL4-3 Vif binding to Cullin5 (unknown origin) transfected in human 293T cells measured at 50 uM after 48 hrs by co-immunoprecipitation assay; assay type: cell-based; summary of the method: as §4
Mus musculus [7] = test: Toxicity in Balb/c mouse assessed as change in body weight at 500 to 1000 mg/kg, ip; assay type: organism-based; parameters: dose 500-1000 mg/kg, route intraperitoneal; conditions: in vivo
Summary of the method: (§5)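 Male Balb/c mice aged 4–6 weeks were randomized into three groups (5 mice) and given a single intraperitoneal injection of 0, 500 or 1000 mg/kg. Body weight was followed for two weeks. On day 14, mice were sacrificed. Heart, liver, lung, spleen and kidney were fixed in 4% formaldehyde for H&E staining, and blood was analysed for AST, ALT, BUN and creatinine.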

Mus musculus [8] = test: Toxicity in Balb/c mouse assessed as abnormality in heart at 500 to 1000 mg/kg, ip; assay type: organism-based; parameters: dose 500-1000 mg/kg, route intraperitoneal; conditions: in vivo; summary of the method: as §5
Mus musculus [9] = test: Toxicity in Balb/c mouse assessed as abnormality in liver at 500 to 1000 mg/kg, ip; assay type: organism-based; parameters: dose 500-1000 mg/kg, route intraperitoneal; conditions: in vivo; summary of the method: as §5
Mus musculus [10] = test: Toxicity in Balb/c mouse assessed as abnormality in lung at 500 to 1000 mg/kg, ip; assay type: organism-based; parameters: dose 500-1000 mg/kg, route intraperitoneal; conditions: in vivo; summary of the method: as §5
Mus musculus [11] = test: Toxicity in Balb/c mouse assessed as abnormality in spleen at 500 to 1000 mg/kg, ip; assay type: organism-based; parameters: dose 500-1000 mg/kg, route intraperitoneal; conditions: in vivo; summary of the method: as §5
Mus musculus [12] = test: Toxicity in Balb/c mouse assessed as abnormality in kidney at 500 to 1000 mg/kg, ip; assay type: organism-based; parameters: dose 500-1000 mg/kg, route intraperitoneal; conditions: in vivo; summary of the method: as §5
Mus musculus [13] = test: Toxicity in Balb/c mouse assessed as effect on AST level at 500 to 1000 mg/kg, ip; assay type: organism-based; parameters: dose 500-1000 mg/kg, route intraperitoneal; conditions: in vivo; summary of the method: as §5
Mus musculus [14] = test: Toxicity in Balb/c mouse assessed as effect on ALT level at 500 to 1000 mg/kg, ip; assay type: organism-based; parameters: dose 500-1000 mg/kg, route intraperitoneal; conditions: in vivo; summary of the method: as §5
Mus musculus [15] = test: Toxicity in Balb/c mouse assessed as effect on BUN level at 500 to 1000 mg/kg, ip; assay type: organism-based; parameters: dose 500-1000 mg/kg, route intraperitoneal; conditions: in vivo; summary of the method: as §5
Mus musculus [16] = test: Toxicity in Balb/c mouse assessed as effect on CRE level at 500 to 1000 mg/kg, ip; assay type: organism-based; parameters: dose 500-1000 mg/kg, route intraperitoneal; conditions: in vivo; summary of the method: as §5
[17] = Cytotoxicity against human H9 cells by MTS assay; assay type: cell-based
293T [18] = test: Inhibition of full-length X4 tropic HIV-1 clone pNL4-3 Vif/human APOBEC3G complex transfected in human 293T cells measured at 50 uM after 48 hrs by GFP-based fluorescence assay relative to control; assay type: cell-based
Summary of the method: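 This was the primary screen in 293T cells co-transfected with HA-Vif and A3G-GFP plasmids (Lipofectamine 2000) and given a single compound concentration. DMSO-only wells and A3G-GFP-only transfected wells served as controls. GFP was read after 48 h. A3G-GFP MFI fold change was scored as −, none or <1; +, 1–2; ++, 2–3; +++, >3.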

[19] = system: Human immunodeficiency virus 1; test: Antiviral activity against X4 tropic HIV-1 clone pNL4-3 infected in H9 cells assessed as reduction in p24 antigen after 4 days by ELISA; assay type: functional, organism-based; conditions: Human immunodeficiency virus 1, pNL4-3, H9, 96 h
293T [20] = test: Inhibition of full-length X4 tropic HIV-1 clone pNL4-3 Vif/human APOBEC3G complex transfected in human 293T cells assessed as increase in cellular APOBEC3G level measured after 48 hrs by Western blot analysis relative to control; assay type: cell-based; summary of the method: as §1
[21] = as §2, with “at 9” for “at 4”; summary of the method: as §3

SMILES	inhibition (293T [1])	Activity [2]	inhibition (293T [4])	inhibition (293T [5])	inhibition (293T [6])	Activity (Mus musculus [7])	Activity (Mus musculus [8])	Activity (Mus musculus [9])	Activity (Mus musculus [10])	Activity (Mus musculus [11])	Activity (Mus musculus [12])	Activity (Mus musculus [13])	Activity (Mus musculus [14])	Activity (Mus musculus [15])	Activity (Mus musculus [16])	CC50 [17] [µM]	fold change (FC) (293T [18])	IC50 [19] [µM]	inhibition (293T [20])	other results
CCN(CC)c1ccc(/C=C(\C#N)c2nc3ccccc3[nH]2)cc1	Dose-dependent effect	Active	inactive	inactive	inactive	Non-toxic	Non-toxic	Non-toxic	Non-toxic	Non-toxic	Non-toxic	Non-toxic	Non-toxic	Non-toxic	Non-toxic	> 50	> 3	0.00345	Dose-dependent effect	inhibition [3]: 17%
COc1cc(/C=C(\C#N)c2nc3ccccc3[nH]2)ccc1O	Dose-dependent effect	Active	inactive	inactive	inactive	Non-toxic	Non-toxic	Non-toxic	Non-toxic	Non-toxic	Non-toxic	Non-toxic	Non-toxic	Non-toxic	Non-toxic	> 50	> 3	0.058	Dose-dependent effect	inhibition [21]: 17%
